Assay results: ChEMBL document CHEMBL3621129, “Investigation on the ZBG-functionality of phenyl-4-yl-acrylohydroxamic acid derivatives as histone deacetylase inhibitors” (Bioorg Med Chem Lett, 2015)
pIC50: −log10 of the molar value.

Assays:
IGROV-1 = experiment: Growth inhibition of human IGROV1 cells after 72 hrs; assay type: functional, cell-based; details: IGROV-1, 72 h
Method in brief: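 Cells exposed to compound for 72 h. Growth inhibition read by cell counting. IC50 (concentration giving 50% inhibition of cell growth) taken from dose–response curves. Values are means ± SD of three independent experiments.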

HCT-116 = experiment: cells; assay type: functional, cell-based; details: Homo sapiens, HCT-116, 72 h
Histone deacetylase 2 = Histone deacetylase 2 (Homo sapiens, UniProt Q92769); experiment: Inhibition of human HDAC2 after 40 mins by fluorescence analysis
Histone deacetylase 2, sequence (Q92769 whole entry): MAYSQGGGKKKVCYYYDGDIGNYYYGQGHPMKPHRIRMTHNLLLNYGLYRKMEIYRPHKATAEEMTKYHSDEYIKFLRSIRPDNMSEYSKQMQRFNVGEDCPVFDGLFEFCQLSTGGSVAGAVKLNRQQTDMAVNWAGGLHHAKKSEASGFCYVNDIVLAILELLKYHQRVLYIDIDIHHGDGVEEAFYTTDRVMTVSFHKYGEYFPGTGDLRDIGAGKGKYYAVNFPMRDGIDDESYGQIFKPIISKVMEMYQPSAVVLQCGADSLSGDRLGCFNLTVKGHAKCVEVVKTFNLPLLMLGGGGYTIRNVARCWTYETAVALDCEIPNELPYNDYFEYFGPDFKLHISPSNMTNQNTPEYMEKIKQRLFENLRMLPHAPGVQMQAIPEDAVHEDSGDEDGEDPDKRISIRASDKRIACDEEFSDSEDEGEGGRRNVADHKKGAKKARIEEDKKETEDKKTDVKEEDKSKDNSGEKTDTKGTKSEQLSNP

[1] = test system: IGROV-1/Pt1 (Homo sapiens); experiment: Growth inhibition of human IGROV1/Pt1 cells after 72 hrs; details: IGROV-1/Pt1, 72 h
cells [2] = assay type: functional, cell-based; details: Homo sapiens, NB-4, 72 h
cells [3] = assay type: functional, cell-based; details: Homo sapiens, NCI-H460, 72 h
Histone deacetylase 1 = Histone deacetylase 1 (Homo sapiens, UniProt Q13547); experiment: Inhibition of HDAC1 (unknown origin)
Histone deacetylase 1, sequence (Q13547 whole entry): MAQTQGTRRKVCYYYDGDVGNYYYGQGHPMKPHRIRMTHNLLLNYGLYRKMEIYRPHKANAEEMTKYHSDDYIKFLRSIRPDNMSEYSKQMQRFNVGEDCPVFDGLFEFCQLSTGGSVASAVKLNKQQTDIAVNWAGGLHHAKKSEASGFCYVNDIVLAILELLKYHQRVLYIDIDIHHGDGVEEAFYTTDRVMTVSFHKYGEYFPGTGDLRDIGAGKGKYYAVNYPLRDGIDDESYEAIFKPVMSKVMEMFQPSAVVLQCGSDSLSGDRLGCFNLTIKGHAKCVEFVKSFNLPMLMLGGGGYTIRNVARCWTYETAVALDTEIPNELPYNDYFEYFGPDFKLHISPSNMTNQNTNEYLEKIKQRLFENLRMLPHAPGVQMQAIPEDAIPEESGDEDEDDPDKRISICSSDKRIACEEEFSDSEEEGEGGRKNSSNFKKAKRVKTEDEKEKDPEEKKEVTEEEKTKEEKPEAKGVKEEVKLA

[4] = molecular target: T1, Protein deacetylase HDAC6 (Homo sapiens, UniProt Q9UBN7); experiment: Inhibition of HDAC6 (unknown origin)
T1 sequence (Q9UBN7 whole entry): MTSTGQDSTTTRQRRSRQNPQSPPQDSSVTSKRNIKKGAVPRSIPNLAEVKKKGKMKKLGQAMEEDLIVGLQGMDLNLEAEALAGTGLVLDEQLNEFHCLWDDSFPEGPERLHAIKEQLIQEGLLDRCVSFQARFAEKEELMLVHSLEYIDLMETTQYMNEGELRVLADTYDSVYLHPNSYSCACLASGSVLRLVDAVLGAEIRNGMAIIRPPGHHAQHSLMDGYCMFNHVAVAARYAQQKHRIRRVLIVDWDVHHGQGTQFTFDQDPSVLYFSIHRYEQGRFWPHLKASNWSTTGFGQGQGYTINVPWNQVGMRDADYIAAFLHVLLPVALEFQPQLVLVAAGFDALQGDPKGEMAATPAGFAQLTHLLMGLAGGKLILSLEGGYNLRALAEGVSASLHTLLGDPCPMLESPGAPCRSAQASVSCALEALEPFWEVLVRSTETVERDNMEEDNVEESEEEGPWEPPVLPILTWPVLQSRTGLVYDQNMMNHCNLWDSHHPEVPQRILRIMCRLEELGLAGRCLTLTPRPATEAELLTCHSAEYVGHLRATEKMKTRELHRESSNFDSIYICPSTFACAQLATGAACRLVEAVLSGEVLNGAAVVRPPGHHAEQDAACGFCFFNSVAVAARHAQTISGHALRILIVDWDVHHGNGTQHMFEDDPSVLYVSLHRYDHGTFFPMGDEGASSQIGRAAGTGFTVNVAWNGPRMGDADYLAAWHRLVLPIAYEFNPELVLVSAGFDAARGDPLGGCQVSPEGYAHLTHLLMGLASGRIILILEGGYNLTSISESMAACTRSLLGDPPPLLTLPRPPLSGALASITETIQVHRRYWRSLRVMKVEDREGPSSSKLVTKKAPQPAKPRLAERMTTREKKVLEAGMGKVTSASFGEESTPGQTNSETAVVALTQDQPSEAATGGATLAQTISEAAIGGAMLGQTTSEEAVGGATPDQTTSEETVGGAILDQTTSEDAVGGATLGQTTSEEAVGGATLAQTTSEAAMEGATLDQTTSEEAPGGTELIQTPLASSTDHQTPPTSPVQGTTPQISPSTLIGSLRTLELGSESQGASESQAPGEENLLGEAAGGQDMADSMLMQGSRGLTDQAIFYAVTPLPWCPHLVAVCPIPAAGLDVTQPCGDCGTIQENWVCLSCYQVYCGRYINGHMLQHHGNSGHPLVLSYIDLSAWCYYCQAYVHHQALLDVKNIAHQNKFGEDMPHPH

SMILES | pIC50 (HCT-116) | pIC50 (Histone deacetylase 2) | pIC50 (cells [2]) | pIC50 (cells [3]) | pIC50 (Histone deacetylase 1) | pIC50 [4] | pIC50 (IGROV-1) | pIC50 [1]
O=C1/C(=C/c2ccc(-c3ccccc3)cc2)CCN1O | < 4.70 | < 5.30 | < 4.70 | < 4.70 | – | – | < 4.22 | < 4.22
O=C(N/C=C/c1ccc(-c2ccccc2)cc1)NOCc1ccccc1 | 4.40 | < 5.30 | < 4.70 | < 4.70 | – | – | 4.40 | < 4.30
N#CSC/C=C/c1ccc(-c2ccccc2)cc1 | 4.90 | < 5.30 | < 4.70 | 5.03 | – | – | 5.42 | 4.24
O=C(CCCCCCC(=O)Nc1ccccc1)NO [VORINOSTAT] | – | – | – | – | – | – | – | 5.66

Further lines, with some results ahead:

pIC50 (HCT-116) | pIC50 (Histone deacetylase 2) | pIC50 (cells [2]) | pIC50 (cells [3]) | pIC50 (Histone deacetylase 1) | pIC50 [4] | SMILES | pIC50 (IGROV-1) | pIC50 [1]
4.92 | < 5.30 | 5.15 | < 4.70 | – | – | NNC(=O)/C=C/c1ccc(-c2ccccc2)cc1 | 5.12 | 4.60
4.85 | < 5.30 | < 4.70 | < 4.70 | – | – | CC(=O)SCC(=O)/C=C/c1ccc(-c2ccccc2)cc1 | 4.58 | 4.73
< 4.70 | < 5.30 | < 5.00 | < 4.70 | – | – | O=C(O)/C=C/c1ccc(-c2ccccc2)cc1 | – | –
5.40 | 5.98 | 5.71 | 5.02 | 5.88 | 5.98 | O=C(NO)N/C=C/c1ccc(-c2ccccc2)cc1 | 5.46 | 5.17
– | – | 6.05 | 5.27 | – | – | O=C(/C=C/c1ccc(-c2ccccc2)cc1)NO | – | 5.40
4.79 | < 5.30 | 5.01 | < 4.70 | – | – | NNC(=O)N/C=C/c1ccc(-c2ccccc2)cc1 | 4.84 | 4.57
